Measurements reported in ChEMBL document CHEMBL3875163, “Novel urea and bis-urea primaquine derivatives with hydroxyphenyl or halogenphenyl substituents: Synthesis and biological evaluation” (Eur J Med Chem, 2016).
≈ marks a conversion by molar mass, not a printed value.

Assays:
[1] = Growth inhibition of mouse L1210 cells after 72 hrs by MTT assay; format: functional, cell-based; settings: L1210, 72 h
[2] = Growth inhibition of human Molt4/C8 cells after 72 hrs by MTT assay; format: functional, cell-based; settings: MOLT-4, 72 h
[3] = Growth inhibition of human CEM cells after 72 hrs by MTT assay; format: functional, cell-based; settings: CCRF-CEM
[4] = Growth inhibition of human HeLa cells after 72 hrs by MTT assay; format: functional, cell-based
[5] = Growth inhibition of human MIAPaCa2 cells after 72 hrs by MTT assay; format: functional, cell-based; settings: MIA PaCa-2, 72 h
[6] = Growth inhibition of human NCI-H460 cells after 72 hrs by MTT assay; format: functional, cell-based; settings: NCI-H460, 72 h
Summary of the method: (§1)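 Modified NCI DTP protocol: cells in DMEM with 10% FBS, 2 mM glutamine, antibiotics, 37 °C, 5% CO2; seeded 1 × 10^4 to 3 × 10^4 cells/ml on day 0, exposed to five 10-fold dilutions (10^-8 to 10^-4 M) for 72 h; solvent control. MTT read-out; quadruplicate points in three experiments; IC50 by linear regression of growth percentages bracketing 50%.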

[7] = Growth inhibition of human SW620 cells after 72 hrs by MTT assay; format: functional, cell-based; settings: SW-620, 72 h; summary of the method: as §1
[8] = Growth inhibition of human MCF7 cells after 72 hrs by MTT assay; format: functional, cell-based; settings: MCF7, 72 h; summary of the method: as §1
[9] = Antioxidant activity assessed as DPPH radical scavenging activity at 100 uM after 20 mins relative to control; format: functional
Summary of the method: (§2)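 Compound in DMSO added to DPPH in absolute ethanol, 0.1 mM final; absorbance at 517 nm after 20 and 60 min at room temperature. At least triplicate.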

[10] = Antioxidant activity assessed as DPPH radical scavenging activity at 100 uM after 60 mins relative to control; format: functional; summary of the method: as §2
[11] = Antioxidant activity assessed as inhibition of AAPH-induced linoleic acid lipid peroxidation at 1 x 10^-4 M by UV-absorbance method relative to control; format: functional
Summary of the method: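 Linoleic acid peroxidation: 16 mM sodium linoleate dispersion in 0.05 M phosphate buffer pH 7.4 at 37 °C under air, initiated by AAPH (40 mM solution); compound at 1 × 10^-4 M; oxidation followed at 234 nm. At least triplicate.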

Glycine max = experiment: Inhibition of soybean LOX assessed as reduction in conversion of sodium linoleate to 13-hydroperoxylinoleic acid at 1 x 10^-4 M relative to control
Summary of the method: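 Soybean lipoxygenase incubated at room temperature with sodium linoleate (0.1 mM) and test compound (DMSO stocks); formation of 13-hydroperoxylinoleic acid read at 234 nm. Single-point screening at 1 × 10^-4 M; IC50 from several concentrations. At least triplicate.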

Staphylococcus aureus [12] = experiment: Antibacterial activity against Staphylococcus aureus ATCC 6538 after 18 hrs by serial microdilution broth assay; format: functional; settings: ATCC 6538, 18 h
Summary of the method: (§3)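 Broth microdilution MIC per EUCAST for aerobic bacteria in Mueller-Hinton broth, serial dilution 1000 to 0.78125 µg/ml from 10 mg/ml DMSO stocks. Inoculum from trypticase soy broth cultures (18 h, 37 °C), set to 0.5 McFarland in PBS pH 7.4, diluted 1:10. 18 h aerobic incubation at 35 °C in dark, then TTC 0.5 mg/ml for 3 h, HCl-isopropanol, A490. MIC = lowest concentration giving 50% inhibition versus untreated; duplicates.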

Staphylococcus aureus [13] = experiment: Antibacterial activity against methicillin sensitive Staphylococcus aureus ATCC 25923 after 18 hrs by serial microdilution broth assay; format: functional; settings: ATCC 25923, 18 h
Summary of the method: (§4)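 EUCAST-based broth microdilution in Mueller-Hinton broth. Glycerol stock cultures grown in trypticase soy broth 18 h at 37 °C; inoculum in PBS pH 7.4 at 0.5 McFarland, diluted 1:10 in broth. Compounds from DMSO stocks, 1000 to 0.78125 µg/ml; 18 h aerobic, 35 °C, dark. TTC 0.5 mg/ml added, 3 h, then HCl/isopropanol, A490. MIC = lowest concentration giving 50% inhibition vs untreated; duplicates, averaged.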

Staphylococcus aureus [14] = experiment: Antibacterial activity against methicillin sensitive Staphylococcus aureus ATCC 25213 after 18 hrs by serial microdilution broth assay; format: functional; settings: ATCC 25213, 18 h; summary of the method: as §3
Staphylococcus aureus [15] = experiment: Antibacterial activity against methicillin resistant Staphylococcus aureus MFBF 10682 after 18 hrs by serial microdilution broth assay; format: functional; settings: MFBF 10682, 18 h; summary of the method: as §4
Staphylococcus aureus [16] = experiment: Antibacterial activity against methicillin resistant Staphylococcus aureus MFBF 10679 after 18 hrs by serial microdilution broth assay; format: functional; settings: MFBF 10679, 18 h; summary of the method: as §4
Enterococcus faecalis [17] = experiment: Antibacterial activity against vancomycin susceptible Enterococcus faecalis ATCC 29212 after 18 hrs by serial microdilution broth assay; format: functional; settings: ATCC 29212, 18 h; summary of the method: as §3
Enterococcus faecalis [18] = experiment: Antibacterial activity against vancomycin resistant Enterococcus faecalis MFBF 11419 after 18 hrs by serial microdilution broth assay; format: functional; settings: MFBF 11419, 18 h; summary of the method: as §4
Bacillus pumilus = experiment: Antibacterial activity against Bacillus pumilus NCTC 8241 after 18 hrs by serial microdilution broth assay; format: functional; settings: NCTC 8241, 18 h; summary of the method: as §3
Bacillus cereus = experiment: Antibacterial activity against Bacillus cereus ATCC 11778 after 18 hrs by serial microdilution broth assay; format: functional; settings: ATCC 11778, 18 h; summary of the method: as §3
Bacillus spizizenii = experiment: Antibacterial activity against Bacillus subtilis ATCC 6633 after 18 hrs by serial microdilution broth assay; format: functional; settings: ATCC 6633, 18 h; summary of the method: as §3
Pseudomonas aeruginosa [19] = experiment: Antibacterial activity against Pseudomonas aeruginosa ATCC 9027 after 18 hrs by serial microdilution broth assay; format: functional; settings: ATCC 9027, 18 h; summary of the method: as §4
Pseudomonas aeruginosa [20] = experiment: Antibacterial activity against Pseudomonas aeruginosa ATCC 27853 after 18 hrs by serial microdilution broth assay; format: functional; settings: ATCC 27853, 18 h; summary of the method: as §3
Pseudomonas aeruginosa [21] = experiment: Antibacterial activity against multi-drug resistant Pseudomonas aeruginosa MFBF after 18 hrs by serial microdilution broth assay; format: functional; summary of the method: as §4
Escherichia coli = experiment: Antibacterial activity against Escherichia coli ATCC 10535 after 18 hrs by serial microdilution broth assay; format: functional; settings: ATCC 10535, 18 h; summary of the method: as §3
Candida albicans = experiment: Antifungal activity against Candida albicans ATCC 90028 after 18 hrs by serial microdilution broth assay; format: functional; settings: ATCC 90028, 18 h
Summary of the method: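 Yeast microdilution in RPMI 1640 with glutamine plus 2% glucose, 1000 to 0.78125 µg/ml from 10 mg/ml DMSO stocks. Growth read with XTT (10 mg/ml) mixed 7:1 with menadione (1 mg/ml in acetone), absorbance at 540 nm. MIC taken as lowest concentration giving 50% growth inhibition versus untreated cells; tests in duplicate.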

[22] = Hemolytic activity against human RBC at 100 ug/ml after 1 hr relative to control; format: ADME, cell-based, Erythrocyte; settings: red blood cells (RBC), read-out: Activity
[23] = Cytotoxicity against HEK cells assessed as reduction in cell viability at 6.25 to 100 ug/ml after 24 hrs by MTT assay; format: toxicity, cell-based; settings: human, hek293, 24 h
Summary of the method: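 HEK 293 cells, 5 × 10^3 per well, treated next day for 24 h with compound (range within 200 to 1.5625 µg/ml). MTT 0.5 mg/ml in DMEM/10% FBS, 4 h at 37 °C, 5% CO2; formazan in DMSO, A570. Viability as percent of untreated control; triplicates, three independent experiments.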

[24] = Growth inhibition of human MCF7 cells by alamar blue assay; format: functional

In the case of `COc1cc(NC(C)CCCNC(=O)Nc2cccc(O)c2)c2ncccc2c1` (stereo not given), the IC50 [1] is reported as 25 µM, the IC50 [2] is reported as 24 µM and the IC50 [3] is reported as 32 µM. The IC50 [4] was 48 µM, the IC50 [5] was 46 µM and the IC50 [6] was 25 µM. The IC50 [7] was 27 µM, the IC50 [8] was 11 µM and the Activity [9] was 48.6%. The Activity [10] was 52.3%, the inhibition [11] was 66.9% and the inhibition (Glycine max) was 50.8%. It also gave an MIC50 (Staphylococcus aureus [12]) of 20 µg/mL (≈ 50.7 µM), an MIC50 (Staphylococcus aureus [13]) of 50 µg/mL (≈ 127 µM) and an MIC50 (Staphylococcus aureus [14]) of 50 µg/mL (≈ 127 µM). For the same molecule, the MIC50 (Staphylococcus aureus [15]) was 50 µg/mL (≈ 127 µM), the MIC50 (Staphylococcus aureus [16]) was 100 µg/mL (≈ 254 µM) and the MIC50 (Enterococcus faecalis [17]) was > 100 µg/mL. The MIC50 (Enterococcus faecalis [18]) was > 100 µg/mL, the MIC50 (Bacillus pumilus) was 12.5 µg/mL (≈ 31.7 µM) and the MIC50 (Bacillus cereus) was 50 µg/mL (≈ 127 µM). For the same molecule, the MIC50 (Bacillus spizizenii) was 50 µg/mL (≈ 127 µM), the MIC50 (Pseudomonas aeruginosa [19]) was 100 µg/mL (≈ 254 µM) and the MIC50 (Pseudomonas aeruginosa [20]) was 50 µg/mL (≈ 127 µM). The MIC50 (Pseudomonas aeruginosa [21]) was 100 µg/mL (≈ 254 µM), the MIC50 (Escherichia coli) was 100 µg/mL (≈ 254 µM) and the MIC50 (Candida albicans) was > 100 µg/mL. The hemolysis at 1 h, 100 ug/ml [22] was < 1% and the Activity [23] was “Non-Toxic”.

Molecule `COc1cccc2c1C(=O)c1c(O)c3c(c(O)c1C2=O)C[C@@](O)(C(=O)CO)C[C@@H]3O[C@H]1C[C@H](N)[C@H](O)[C@H](C)O1` [DOXORUBICIN] has an IC95 [24] of 1 µM.
